# Screens as filed in PubChem.
# MDM2 E3 inh: inhibitors of human Mdm2 E3 ubiquitin ligase; Q00987; cell-based MDM2 ubiquitination luciferase reporter, 2 h; 0 = plate control, 100 = twice control, blank-subtracted; signal enhancement, % at 5 µM; 0.11% of 210,000 active; AID 1230;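 active = signal enhancement of 30% or more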;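 also: luminescence tracks abundance of the self-degrading MDM2-luciferase fusion protein; higher signal means inhibition of MDM2 E3 ligase activity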
#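 System: stable MDM2–luciferase fusion reporter cells / Input: 2000 cells seeded into each well / Schedule: 4 h settle plus 2 h compound, 37 °C / Compound: single-point 5 µM / Buffer or medium: cells held in DMEM / Benchmarks: control and blank well means / Evaluation: percent signal gain over controls, blank-subtracted / Measured by: luciferase luminescence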
# Cl transport mod: modulators of human KCC2 chloride dependent transport; KCC2 cells, thallium flux FluoZin-2 fluorescence; Q9H2X9; B-score of Tl+ flux slope (higher = more flux/activation; lower = inhibition) at 10 µM; 2.2% of 190,000 active;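 active = thallium flux slope and its plate-corrected score both differing from the plate sample mean at a set confidence after two filtering rounds, in either direction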;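 also: slope of fluorescence scaled to starting intensity during 10 to 20 s after thallium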
# ROMK primary: modulates human ROMK potassium channel activity | AID 1918 | Tet-inducible ROMK, thallium flux fluorescence; actives lie on both sides | B-score at 10 µM | 2% of 130,000 active | P48048;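 active = signal ratio slope over the read window, or its plate-corrected B-score, at least 3 SD from the plate mean, either direction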;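 also: B-score of the F/F0 ratio slope over 7 to 12 s after thallium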
# Target sequence (P48048 whole entry, looked up): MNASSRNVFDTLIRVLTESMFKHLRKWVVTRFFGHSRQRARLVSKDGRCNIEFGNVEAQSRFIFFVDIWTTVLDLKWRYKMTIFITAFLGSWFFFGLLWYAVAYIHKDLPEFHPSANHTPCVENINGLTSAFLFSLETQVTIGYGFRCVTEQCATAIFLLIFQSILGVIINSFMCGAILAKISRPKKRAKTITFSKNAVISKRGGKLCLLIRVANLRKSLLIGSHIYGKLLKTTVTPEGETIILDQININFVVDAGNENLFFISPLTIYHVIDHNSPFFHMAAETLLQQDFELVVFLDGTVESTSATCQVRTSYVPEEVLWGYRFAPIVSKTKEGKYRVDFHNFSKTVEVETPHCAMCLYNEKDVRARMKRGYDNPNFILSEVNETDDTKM
# Redox H2O2 prof: compounds producing H2O2 with reducing agent – biochemical, NIH compound library profiling, artefact control for MLSCN library redox annotation, primary screen; 0.03% of 200,000 active; activation, % at 10 µM; DTT-dependent redox cycling H2O2, phenol red/HRP absorbance; 100% = 100 µM peroxide control, 0% = buffer;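 active = activation of at least 50% relative to the plate's high and low controls in the primary single-dose screen; inactive = activation below 50%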;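 also: compound incubated with DTT at 0.8 mM final as the reducing agent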
# p97 inhibitor: inhibitors of human p97 ATPase; 0.42% of 220,000 active; inhibition, % at 8 µM; P55072; recombinant p97 ATPase, Kinase-Glo ATP luminescence, 3 h; in the data active = inhibition above about 15%;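 also: 0% = DMSO vehicle and 100% = wells lacking enzyme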
# PKD1 kinase inh: PKD1 (human) kinase inhibition; Q15139; AID 797; 0.056% of 200,000 active; inhibition, % (no concentration beside the values); PKD1 kinase fluorescence polarization assay; in the data active = inhibition above about 50%
# ROMK hit retest: human ROMK channel modulation, retest confirmation | shares compounds with ROMK primary | ROMK thallium flux, fluorescence ratio; active compounds read low | normalized thallium flux (F/F0 slope) at 10 µM | 54% of 3,000 active;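 active = Flux at 10 µM at least 3 SD below or above vehicle control mean in one or both replicates; inconclusive = no clear call, values can overlap the other calls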
# Starred values were filed as active, the others as inactive; i = inactive; ? = inconclusive; · = not tested or not shown. Sampled rows, rich in hits. Any-hit rate of the full collection: about 3.4%.
SMILES,MDM2 E3 inh,Cl transport mod,ROMK primary,Redox H2O2 prof,p97 inhibitor,PKD1 kinase inh,ROMK hit retest
CN1CCN(NC(=O)c2ccc(Cl)cc2Cl)CC1,15,-0.55,0.35,0,0,3,·
CCNc1nc(SCC(=O)OC)nc(N(C)C)n1,-17,-0.28,1.1,-2,3,-5,·
COc1ccc(-n2c(C)nc3cc(C(=O)NCc4ccc5c(c4)OCO5)ccc32)cc1,1,-0.092,4.2*,0,3,-11,0.092
CC(C)Cc1nc(N2CCN(C(=O)c3ccco3)CC2)c(C#N)c2c1CCC2,0,-2.7,-2.9,2,-3,0,0.067*
Cc1cc2cc(CN(CCN(C)C)C(=S)NCc3ccco3)c(=O)[nH]c2cc1C,8,-0.53,-3.7*,-1,5,5,0.059*
Brc1cc2c(cc1C1Nc3ccccc3C3C=CCC31)OCO2 (stereo not given),-14,0.15,0.0035,0,3,-1,·
NC1=NC(=O)/C(=C\c2cc([N+](=O)[O-])ccc2Cl)S1,-3,-0.021,-2*,-3,5,2,0.066*
Fc1ccccc1-c1nc2ncccc2o1,-9,0.37,0.053,-1,2,-2,·
Nc1[nH]n(-c2ccccc2)c(=O)c1N=Nc1ccc2c(c1)OCO2,·,1.4,·,·,8,·,0.086
COC(=O)c1ccccc1NC(=O)CC#N,22,0.23,·,-1,4,-15,0.073
Cc1ccc(C)c(OCC(=O)Nc2ccc(S(=O)(=O)Nc3ccccn3)cc2)c1,-4,0.018,·,0,6,6,·
Cc1cc(C(C)(C)C)cc(C)c1Cn1c2[n+](c3ccc(C(F)(F)F)cc31)CCCCC2,-8,0.29,-4.9*,-1,0,-2,0.048*
Cc1c(C(=O)OCC(=O)Nc2c(C)n(C)n(-c3ccccc3)c2=O)cccc1[N+](=O)[O-],-3,0.3,-0.28,0,4,-3,·
CC(CC(=O)O)Nc1ccccc1O (stereo not given),-9,-0.12,0.029,-1,3,-5,0.08
CCCCCCCCCCn1ccc(=N)cc1,-50,1.2,-3.6*,·,-2,·,?
COc1cccc(N2CCN(c3ncnc4c3[nH]c3ccccc34)CC2C)c1 (stereo not given),-36,-1.6,-2.8,-1,7,-4,0.059*
COc1ccc(Cn2nnnc2C(c2cc3cccc(C)c3[nH]c2=O)N2CCN(C)CC2)cc1 (stereo not given),-12,0.34,-0.5,0,4,-11,·
CCCCCc1nnc(NC(=O)Cn2cnc3ccccc3c2=O)s1,-5,1.3,0.46,0,9,1,·
COc1ccccc1NC(=O)CSc1nnc(CNC(=O)c2ccco2)o1,-3,·,0.99,0,9,-12,·
CCCCNC(=O)/C(C#N)=C/c1ccc(F)cc1F,-3,0.68,-7.8*,0,2,-5,0.046*
CCCCOC(=O)C1CCC[C@@H](C)N1 (stereo not given in full),-23,-0.34,·,2,-3,-2,0.079
Cc1nc2c(sc3nc4c(cc32)COC(C)(C)C4)c(=O)n1CC(=O)NCc1ccco1,-9,-0.17,4.1*,-1,-9,3,0.09
CCc1ccc2nc(SCC(=O)Nc3nnc(C)s3)c(C)cc2c1,-9,0.73,0.92,0,5,-1,0.091
COc1ccc(N=Cc2oc3ccc4ccccc4c3c2O)cc1,-21,0.078,-3.5*,0,4,-2,0.053*
CCCCc1ccc(N/C(N)=N/c2nc(C)cc(C)n2)cc1,-43,-3.7,·,·,7,·,0.057*
SMILES,MDM2 E3 inh,Cl transport mod,ROMK primary,Redox H2O2 prof,p97 inhibitor,PKD1 kinase inh,ROMK hit retest
CCSc1nnc(NC(=O)C(CC)(C(F)(F)F)C(F)(F)F)s1,2,-2.2,-0.91,0,3,0,0.071
O=C1c2cccc3c([N+](=O)[O-])ccc(c23)C(=O)N1CCc1ccccn1,-20,-0.39,0.0051,·,1,·,·
O=C(O)CCCCCCC1C(=O)NC(=O)N1CCC(O)C1CCCCC1 (stereo not given),·,-1.8,4*,0,4,1,?
CN(C)c1ccc(C(=O)N/N=C/c2cc(Br)cc(Br)c2O)cc1,-5,0.7,-0.045,·,5,·,·
CCCCOc1ccc(CC(=O)NO)cc1,·,-0.71,·,0,4,-5,0.081
O=C1NC(c2ccccc2)=C(c2ccc3ccccc3n2)C(c2ccc(F)cc2)N1 (stereo not given),·,-1.7,-3*,0,1,-5,0.076
Cc1ccc(-c2nn(-c3ccccc3)cc2CSC(=N)N)cc1,-22,0.95,·,4,10,-10,0.052*
CC(=O)N1C(=O)C(=C2C=C(C)OC(C)=C2)c2ccccc21,-13,-0.04,·,-1,-6,-8,0.062*
CCOc1ccc(NC(=O)CSc2nnc(-c3ccccn3)n2C)cc1,-20,-1.5,·,-4,6,-13,·
CN(C)C(=O)c1cn(-c2ccc(Cl)cc2)c(=O)c2ccccc12,-4,-0.15,0.54,-1,-3,-5,·
Cc1ccc(-n2c(CCc3nc4ccccc4[nH]3)n[nH]c2=S)cc1,-10,0.55,·,0,6,0,·
CCOc1cc(CNc2ccc3c(c2)OCCO3)cc(Br)c1OC,-11,-1.3,4.9*,-2,-3,5,0.076
Cn1c(=O)n(CC(=O)Nc2ccccc2)c2ccccc21,-12,·,-0.49,0,3,-9,·
CCOc1cc(/C=C(\C#N)C(N)=O)ccc1OS(=O)(=O)c1ccccc1,13,-0.48,-5*,0,0,-2,0.033*
Cc1noc(C)c1CS(=O)(=O)c1ccc(Br)cc1,-19,-0.043,·,1,-4,-4,0.082
S=C(Nc1cccc(Cl)c1Cl)N1CCC2(CC1)OCCO2,-88,-0.32,0.25,-2,-6,-8,·
N#CCSc1nc2ccc(N3CCCCC3)cc2c(=O)n1Cc1ccccc1,-10,1.4,·,4,6,2,·
CCCOC(=O)c1ccc(-c2ccc(C=O)o2)cc1,2,-0.76,0.013,0,1,-9,·
O=C(C1=C(O)/C(=C/c2ccc(O)cc2)CCC1)C(F)(F)F,-15,-1.3,0.6,0,3,-6,·
Cc1cccc(N2C(=O)CS/C2=N\NC(=O)c2cccnc2)c1C,3,1.1,-0.059,-1,4,5,·
CCOc1ccc(NC(=S)NC2CC3CCC(C2)N3Cc2ccco2)cc1 (stereo not given),-16,-0.15,-0.7,-2,-2,-4,·
O=C(NCC1CCCO1)C(c1ccc(F)cc1)N(CCCN1CCOCC1)C(=O)c1ccc(-c2ccccc2)[nH]1 (stereo not given),-2,-1.8,0.46,-1,1,3,·
CCOc1cccc(N(C(=O)Cc2cccs2)C(C(=O)NC2CCCCC2)c2cccn2C)c1 (stereo not given),8,-0.62,-4.4*,1,2,1,0.062*
